Positions of bridges follow the written chain, without caps; N, C: chain ends. Non-standard residues stand in square brackets, D forms with d. Residues, ends and D or L forms follow the SMILES beside them. pY = N[C@@H](Cc1ccc(OP(=O)(O)O)cc1)C(=O)O
Tests used:
[1] = molecular target: T1, Growth factor receptor-bound protein 2 (Homo sapiens, UniProt P62993); assay: Inhibition of Growth factor receptor bound protein 2 SH2 domain binding in plasmon resonance binding assay
Summary of the method: (§1)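 Biotin-DDPSpYVNVQ (SHC phosphopeptide) immobilized on SA5 streptavidin chips at 2 nM. Equilibrium Ru was read 20 s after flow ended and compared with binding without inhibitor to derive IC50. Two experiments on separate chips.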

[2] = molecular target: T1, Growth factor receptor-bound protein 2; assay: (§2) Inhibition of Grb2 SH2 domain binding in MDA-MB-453 human breast carcinoma cell lysates
Summary of the method: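 Lysates of serum-treated MDA-MB-453 cells were made in 1% Triton X-100/PBS with 0.2 mM NaVO4 and incubated 30 min with compound. Grb2 was immunoprecipitated from 5 mg lysate with anti-Grb2 and protein A Sepharose. Proteins were resolved by 8–16% SDS-PAGE, and coprecipitated p185erbB-2 was detected by anti-phosphotyrosine Western blot. Single experiment, equal lysate amounts.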

[3] = molecular target: T1, Growth factor receptor-bound protein 2; assay: Inhibition of Grb2 SH2 domain binding by surface plasmon resonance; summary of the method: as §1
[4] = molecular target: T1, Growth factor receptor-bound protein 2; assay: as §2; conditions: in the assay text read “cells” for “cell lysates”
[5] = molecular target: T1, Growth factor receptor-bound protein 2; assay: Inhibition of Grb2 SH2 domain binding

| SMILES | IC50 [1] [nM] | IC50 [2] [nM] | also measured |
| --- | --- | --- | --- |
| CC(=O)N[C@@H](Cc1ccc(OP(=O)(O)O)cc1)C(=O)NC1(C(=O)N[C@@H](CC(N)=O)C(=O)NCCCc2cccc3ccccc23)CCCCC1 | – | – | IC50 [3]: 70 nM |
| CC(=O)N[C@@H](Cc1ccc(O)cc1)C(=O)NC1(C(=O)N[C@@H](CC(N)=O)C(=O)NCCCc2cccc3ccccc23)CCCCC1 | – | – | IC50 [4]: > 50000 nM |
| CC(=O)N[C@@H](Cc1ccc(OP(=O)(O)O)cc1)C(=O)NC1(C(=O)N[C@@H](CC(N)=O)C(=O)NCCCc2c(O)ccc3ccccc23)CCCCC1 | – | – | IC50 [5]: 11 nM |
| CC(=O)N[C@@H](Cc1ccc(OCC(=O)O)c(OCC(=O)O)c1)C(=O)NC1(C(=O)N[C@@H](CC(N)=O)C(=O)NCCCc2cccc3ccccc23)CCCCC1 | > 100000 | – | – |
| NC(=O)C[C@H](NC(=O)C1(NC(=O)[C@H](Cc2ccc(OCC(=O)O)c(C(=O)O)c2)NC(=O)C(=O)O)CCCCC1)C(=O)NCCCc1cccc2ccccc12 | 1300 | 500 | – |
| CC[C@H](C)[C@@H]1NC(=O)[C@H](Cc2ccc(OP(=O)(O)O)cc2)NC(=O)[C@@H](NC(C)=O)CSSC[C@@H](C(N)=O)NC(=O)[C@H](CC(N)=O)NC1=O (Ac-C[pY]INC-NH2; disulfide 1-5) | – | – | IC50 [5]: 370 nM |
| CC(C)[C@H](NC(=O)[C@H](CC(N)=O)NC(=O)[C@@H](NC(=O)[C@H](Cc1ccc(OP(=O)(O)O)cc1)NC(=O)[C@H](CO)NC(=O)[C@@H]1CCCN1C(=O)[C@H](CC(=O)O)NC(=O)[C@@H](N)CC(=O)O)C(C)C)C(=O)N[C@@H](CCC(N)=O)C(=O)O (H-DDPS[pY]VNVQ-OH) | – | – | IC50 [5]: 1300 nM |

The next lines start with results.

| IC50 [1] [nM] | IC50 [2] [nM] | SMILES | also measured |
| --- | --- | --- | --- |
| 80 | 500 | CC(=O)N[C@@H](Cc1ccc(C(F)(F)P(=O)(O)O)cc1)C(=O)NC1(C(=O)N[C@@H](CC(N)=O)C(=O)NCCCc2cccc3ccccc23)CCCCC1 | – |
| 80 | 500 | CC(=O)N[C@@H](Cc1ccc(CP(=O)(O)O)cc1)C(=O)NC1(C(=O)N[C@@H](CC(N)=O)C(=O)NCCCc2cccc3ccccc23)CCCCC1 | – |
| 6700 | – | CC(=O)N[C@@H](Cc1ccc(OCC(=O)O)c(C(=O)O)c1)C(=O)NC1(C(=O)N[C@@H](CC(N)=O)C(=O)NCCCc2cccc3ccccc23)CCCCC1 | – |
| – | 500 | NC(=O)C[C@H](NC(=O)C1(NC(=O)[C@H](Cc2ccc(CP(=O)(O)O)cc2)NC(=O)C(=O)O)CCCCC1)C(=O)NCCCc1cccc2ccccc12 | – |
